From ChEMBL document CHEMBL1136760 (J Med Chem, 2003)

Assays:
[1] = target: T1, Sodium-dependent dopamine transporter (Rattus norvegicus, UniProt P23977); assay: Inhibition of [3H]WIN-35428 binding to the cocaine binding site on the dopamine transporter (DAT) in synaptosomal membrane preparations from rat striatal tissue.; format: cell membranes, Striatum
[2] = target: Sodium-dependent serotonin transporter (Rattus norvegicus, UniProt P31652); assay: Inhibition of [3H]citalopram binding to Serotonin transporter (5-HTT) in rat cortical tissue.
In short: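 Rat cortical P2 fraction homogenized in 16 volumes of ice-cold 25 mM sodium phosphate, pH 7.7. [3H]citalopram at 2 nM final; 1 µM clomipramine defines nonspecific binding. Usually seven drug concentrations, triplicates, organic solvent ≤0.3 vol %. Incubated 3 h at 0 °C, then filtered on PEI-soaked glass fibre and counted. IC50 and Hill coefficients from dose-response curves.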

[3] = target: T1, Sodium-dependent dopamine transporter; assay: Inhibition of [3H]DA uptake at DAT in rat striatal synaptosomes.
[4] = target: Monoamine transporters; serotonin & dopamine (Rattus norvegicus) (UniProt P31652+P23977); assay: Selectivity ratio for DAT binding compared to 5-HTT binding.; format: protein assay
[5] = target: Sodium-dependent serotonin transporter (Rattus norvegicus) (UniProt P31652); assay: Inhibition of [3H]citalopram binding to Serotonin transporter (5-HTT) in rat cortical tissue […]; settings: 10 uM
In short: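 Rat cortical P2 membranes in 25 mM sodium phosphate, pH 7.7; 1 µM clomipramine defines nonspecific binding. Incubated 3 h at 0 °C, then rapid filtration on PEI-presoaked filters and radioactivity counting.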

Sequence of Monoamine transporters; serotonin & dopamine (Rattus norvegicus) (P23977 whole entry, looked up): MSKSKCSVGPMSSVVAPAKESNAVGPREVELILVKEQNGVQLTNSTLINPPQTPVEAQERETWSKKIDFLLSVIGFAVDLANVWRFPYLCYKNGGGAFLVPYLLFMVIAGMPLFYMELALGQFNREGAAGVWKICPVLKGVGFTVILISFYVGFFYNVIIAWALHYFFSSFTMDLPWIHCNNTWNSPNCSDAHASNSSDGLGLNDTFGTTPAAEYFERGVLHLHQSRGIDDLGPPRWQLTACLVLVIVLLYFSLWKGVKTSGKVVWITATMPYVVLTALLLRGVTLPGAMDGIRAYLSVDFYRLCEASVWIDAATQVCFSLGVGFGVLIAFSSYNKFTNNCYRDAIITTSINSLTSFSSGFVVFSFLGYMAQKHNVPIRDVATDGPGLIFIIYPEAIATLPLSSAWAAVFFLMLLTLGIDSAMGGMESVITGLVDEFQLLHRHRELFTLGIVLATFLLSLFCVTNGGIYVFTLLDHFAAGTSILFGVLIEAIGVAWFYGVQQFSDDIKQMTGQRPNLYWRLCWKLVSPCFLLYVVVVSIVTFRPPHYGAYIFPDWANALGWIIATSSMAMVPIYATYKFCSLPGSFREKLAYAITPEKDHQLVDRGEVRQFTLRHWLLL
Sequence of Monoamine transporters; serotonin & dopamine (Rattus norvegicus) (P31652 whole entry, looked up): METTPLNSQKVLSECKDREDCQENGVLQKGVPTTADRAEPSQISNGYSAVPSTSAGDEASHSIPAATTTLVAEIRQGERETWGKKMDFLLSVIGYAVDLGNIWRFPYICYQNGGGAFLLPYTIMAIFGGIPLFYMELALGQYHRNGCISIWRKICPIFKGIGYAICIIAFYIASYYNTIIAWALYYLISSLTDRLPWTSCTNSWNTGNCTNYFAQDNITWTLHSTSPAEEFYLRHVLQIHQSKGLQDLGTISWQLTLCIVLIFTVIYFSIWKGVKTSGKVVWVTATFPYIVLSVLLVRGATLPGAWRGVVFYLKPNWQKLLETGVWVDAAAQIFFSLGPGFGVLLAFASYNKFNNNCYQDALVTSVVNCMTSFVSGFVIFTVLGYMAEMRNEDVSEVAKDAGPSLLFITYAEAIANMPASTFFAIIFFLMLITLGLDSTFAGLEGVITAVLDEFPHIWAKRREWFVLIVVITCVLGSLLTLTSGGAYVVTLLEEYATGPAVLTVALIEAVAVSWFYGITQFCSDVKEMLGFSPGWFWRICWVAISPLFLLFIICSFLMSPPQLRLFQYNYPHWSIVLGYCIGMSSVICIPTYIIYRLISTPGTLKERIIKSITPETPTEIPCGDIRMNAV
T1 sequence (P23977 whole entry): as the sequence (P23977 whole entry, looked up) above
Sequence of Sodium-dependent serotonin transporter (P31652 whole entry): as the sequence (P31652 whole entry, looked up) above
Sequence of Sodium-dependent serotonin transporter (Rattus norvegicus) (P31652 whole entry): as the sequence (P31652 whole entry, looked up) above

Row | SMILES | IC50 [1] [µM] | IC50 [2] [µM] | IC50 [3] [µM] | Selectivity ratio [4] | inhibition [5] [%]
1 | c1ccc(CN2CC3CCC(C2)C3c2ccccc2)cc1 (stereo in doubt; 8a) [3-BENZYL-8-PHENYL-3-AZA-BICYCLO[3.2.1]OCTANE (STEREOISOMERIC MIX)] | 0.234 | 3.46 | 0.309 | – | –
2 | c1ccc(CN2CC3CCC(C2)C3c2ccccc2)cc1 (stereo in doubt; 14) | – | – | – | 4.9 | –
3 | OC1(c2ccccc2)C2CCC1CNC2 (stereo unspecified) | – | – | 8.48 | – | 46.2
4 | c1ccc(CN2CC3CCC(C2)C3c2ccccc2)cc1 (stereo in doubt; 8a) | – | – | – | 14.8 | –
5 | CN1CC2CCC(C1)C2c1ccc(Cl)cc1 (stereo unspecified) | – | 0.22 | 0.926 | 0.81 | –
6 | OC1(c2ccc(Cl)cc2)C2CCC1CN(Cc1ccccc1)C2 (stereo unspecified) | 1.51 | 0.997 | 2.63 | 0.66 | –
7 | c1ccc(CN2CC3CCC(C2)C3c2ccccc2)cc1 (stereo in doubt; 14) [3-BENZYL-8-PHENYL-3-AZA-BICYCLO[3.2.1]OCTANE (STEREOISOMERIC MIX)] | 0.785 | 3.88 | 4.45 | – | –
8 | OC1C2CCC1CN(Cc1ccccc1)C2 (stereo unspecified) | 22.1 | > 10 | 45 | > 0.45 | 23.8
9 | c1ccc(CN2CC3CCC(C2)C3OC(c2ccccc2)c2ccccc2)cc1 (stereo in doubt; 17b) [listing 1 of 2 here] | – | – | – | > 18 | 29.8
10 | c1ccc(CN2CC3CCC(C2)C3OC(c2ccccc2)c2ccccc2)cc1 (stereo in doubt; 17b) [listing 2 of 2 here] | 0.536 | > 10 | 1.98 | – | –
11 | CN1CC2CCC(C1)C2c1ccccc1 (stereo unspecified) | 0.36 | 1.85 | 1.04 | 5.1 | –
12 | Clc1ccc(C2C3CCC2CN(Cc2ccccc2)C3)cc1 (stereo unspecified) | 0.0955 | 0.402 | 0.601 | 4.2 | –
13 | c1ccc(CN2CC3CCC(C2)C3OC(c2ccccc2)c2ccccc2)cc1 (stereo in doubt; 17a) [listing 1 of 2 here] | 0.363 | 10 | 0.735 | – | –
14 | c1ccc(CN2CC3CCC(C2)C3OC(c2ccccc2)c2ccccc2)cc1 (stereo in doubt; 17a) [listing 2 of 2 here] | – | – | – | 27 | 61
15 | c1ccc(CN2CC3CCC(C3)C2)cc1 | 24.3 | > 10 | 35.7 | > 0.41 | 24.4
16 | BrC1C2CCC1CN(Cc1ccccc1)C2 (stereo unspecified) | – | > 10 | 8.64 | > 2.2 | 30.4
17 | c1ccc(C2C3CCC2CNC3)cc1 (stereo unspecified) | 0.258 | 4 | 0.893 | 16 | –
18 | CN1CC2CCC(C1)C2(O)c1ccccc1 (stereo unspecified) | 10.1 | > 10 | 9.77 | > 1 | 27.8
19 | Clc1ccc(C2C3CCC2CNC3)cc1 (stereo unspecified) | 0.0815 | 0.363 | 0.478 | 4.4 | –
20 | OC1(c2ccccc2)C2CCC1CN(Cc1ccccc1)C2 (stereo unspecified) | 17.5 | 3.06 | 27.1 | 0.17 | –
